From PubChem BioAssay
LYPLA2 inh: blocks human lysophospholipase 2, a PME1 counter-screen. O95372. recombinant LYPLA2, FP-Rh probe fluorescence polarization. inhibition, % at 5.9 µM. actives 0.38% (n = 320,000). AID 2177;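 active = inhibition above the screen-wide mean plus 3 SD, limit set per campaign, cut at about 26% in these data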;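 also: 0% = LYPLA2 with DMSO and 100% = wells lacking LYPLA2 enzyme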
LYPLA1 counter: LYPLA1 (human) inhibition in PME1 counter-screen; O75608; recombinant LYPLA1, FP-Rh probe fluorescence polarization; inhibition, % at 5.9 µM; actives 0.16% (n = 320,000); AID 2174;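 active = inhibition above the mean of all tested compounds plus 3 SD, set per campaign, cut at about 14% in these data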;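 also: inhibitors block serine hydrolase probe labeling of LYPLA1 so polarization falls; 0% = enzyme with DMSO and 100% = wells lacking LYPLA1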
proCasp7 act: counter-screen: procaspase-7 (human) activation; recombinant procaspase-7, Ac-DEVD-pNA absorbance 405 nm; D23A/D198A/D206A triple mutant, cannot self-cleave; scale: DMSO 0, 5 µM enzyme 100; P55210; activation, % at 8.5 µM; actives 0.093% (n = 330,000);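 active = percent activation above the screen-wide mean plus 3 SD, cut at about 25% in these data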
Target sequence (P55210 whole entry D23A/D198A/D206A): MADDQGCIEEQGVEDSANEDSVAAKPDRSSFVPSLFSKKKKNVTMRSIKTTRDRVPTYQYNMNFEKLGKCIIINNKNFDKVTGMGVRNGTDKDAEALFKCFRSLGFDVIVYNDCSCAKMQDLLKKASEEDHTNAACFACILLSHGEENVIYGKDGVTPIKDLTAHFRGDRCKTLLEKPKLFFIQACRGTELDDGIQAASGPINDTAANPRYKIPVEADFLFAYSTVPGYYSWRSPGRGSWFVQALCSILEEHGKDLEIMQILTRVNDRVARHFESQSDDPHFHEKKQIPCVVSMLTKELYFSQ
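signal = Epi-absorbance of released pNA at 405 nm, two timepoints | assay system = Uncleavable procaspase-7 mutant enzyme | reagent = Ac-DEVD-pNA substrate, 400 µM as added | times = 1 h enzyme–compound preincubation and 2 h substrate reaction, both 25 °C | benchmarks = low DMSO alone, high DMSO plus 5 µM PC-7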
procasp3 activ: activators of human procaspase-3 | P42574 | recombinant procaspase-3 D3A, Ac-DEVD-pNA absorbance 405 nm | activation, % at 8.5 µM | actives 0.11% (n = 330,000);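 active = activation above the mean of all tested compounds plus 3 SD, cut at about 21% in these data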;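 also: 0% = DMSO alone and 100% = DMSO wells spiked with extra 5 µM PC-3 D3A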
Target sequence (P42574 whole entry D9A/D28A/D175A): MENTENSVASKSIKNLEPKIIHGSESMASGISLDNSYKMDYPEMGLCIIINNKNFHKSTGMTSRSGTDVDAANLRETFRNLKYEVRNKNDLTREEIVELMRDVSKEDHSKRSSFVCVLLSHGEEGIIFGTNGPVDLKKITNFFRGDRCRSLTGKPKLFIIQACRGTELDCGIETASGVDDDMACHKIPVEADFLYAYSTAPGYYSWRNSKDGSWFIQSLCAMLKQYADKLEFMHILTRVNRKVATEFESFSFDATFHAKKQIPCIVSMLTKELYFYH
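Assay system – Procaspase-3 D3A mutant · Benchmarks – DMSO low control, extra-enzyme high control · Technique – 405 nm absorbance of p-nitroaniline, reads at 0 and 120 min · Doses – 8.5 µM nominal · Measure – % activation between DMSO and enzyme-spiked controls · Also added – Ac-DEVD-pNA chromogenic peptide substrate · Schedule – 1 h compound preincubation, 2 h substrate hydrolysis at 25 °C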
PREPL inhibitor: inhibits the human prolyl oligopeptidase-like enzyme; Q4J6C6; recombinant PREPL, fluorescence polarization activity-based probe; inhibition, % at 5.96 µM; actives 0.68% (n = 320,000); in the data active = inhibition above about 43%;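 also: 0% = enzyme with DMSO and 100% = wells lacking enzyme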
LYPLA2 conf: LYPLA2 (human) inhibition, confirmation counter-screen. shares compounds with LYPLA2 inh. recombinant LYPLA2, FP-Rh probe fluorescence polarization. inhibition, % at 5.9 µM. actives 72% (n = 1,100);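 active = mean inhibition across replicates above the hit cutoff set in the primary screen, cut at about 26% in these data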;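 also: blocked labeling of the enzyme by serine hydrolase FP-Rh probe lowers polarization; 0% = enzyme with DMSO and 100% = wells lacking LYPLA2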
LYPLA2 ABPP: LYPLA2 (human) inhibition, late stage results. shares compounds with LYPLA2 inh. rhLYPLA2 in mouse brain proteome, gel ABPP FP-Rh. inhibition, % at 20 µM. actives 30% (n = 150);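 active = inhibition of LYPLA2 enzyme probe labeling above about 50%, limit read from the data; inactive = inhibition below that limit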;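 also: loss of FP-Rh probe labeling of the LYPLA2 gel band measured as band density; 0% = DMSO only control band and 100% = blank gel background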
An asterisk follows results filed as active; x = no result given. Hits are enriched below; roughly 1% of the tested compounds scored in any of these assays.

SMILES | LYPLA2 inh | LYPLA1 counter | proCasp7 act | procasp3 activ | PREPL inhibitor | LYPLA2 conf | others
COc1ccccc1CC(=O)Nc1ccc(S(=O)(=O)N2CCOCC2)cc1 | 3 | 2 | -1 | 3 | 6 | x
COc1ccc(N(CN2C(=O)C3CC=CCC3C2=O)C(=O)c2ccco2)cc1 (stereo not given) | -1 | 1 | 7 | 8 | -6 | x
O=C(Nc1ccncc1)c1cccc(S(=O)(=O)N2CCN(c3ccc(F)cc3)CC2)c1 | 40* | -11 | 3 | -4 | -48 | 25
COc1ccc(CC(NC(C)=O)C(=O)NC2CCN(S(=O)(=O)c3ccc(NC(C)=O)cc3)CC2)c(OC)c1 (stereo not given) | -8 | -1 | 12 | 2 | -9 | x
Cc1nc([N+](=O)[O-])c(Br)n1CC(=O)c1ccc2ccccc2c1 | 31* | 1 | -12 | -4 | 12 | 30*
C#CCOCCOCCOCCNc1nc(N2CCN(C(=O)CCCCCCCCCCNC(=O)Cn3cc(C[C@@H](C)O)nn3)CC2)nc(N2CCN(C(=O)CCCCCCCCCCNC(=O)[C@@H]([C@H](C)CC)n3cc(CCCCCN)nn3)CC2)n1 | 31* | 0 | 9 | 5 | 42 | 28*
CC1CCN(Cc2cc(=O)oc3cc(O)c(Cl)cc23)CC1 | 7 | 6 | -9 | -11 | 11 | x
CCOc1ccc(OCC)c(NC(=O)CN2CCN(c3cccc(C)c3)CC2)c1 | 1 | 4 | 7 | 5 | 31 | x
Cc1ccc(NC(=O)CN2C(=O)S/C(=C\c3cc(C)n(-c4ccc(C(=O)O)cc4)c3C)C2=O)cc1 | 42* | -5 | -10 | 1 | 17 | 43*
Cc1cc(=O)oc2cc(Oc3ccc(C(N)=O)cc3[N+](=O)[O-])ccc12 | 33* | 4 | 3 | 6 | 29 | 26*
O=C(CC1SC(N2CCCC2)=NC1=O)Nc1ccc(C(=O)N2CCN(c3cccc(Cl)c3)CC2)cc1 (stereo not given) | 30* | 0 | 8 | 12 | -2 | 62* | LYPLA2 ABPP=38
CC(=O)NCCNS(=O)(=O)c1ccc(C)c([N+](=O)[O-])c1 | 4 | -1 | 10 | -2 | -2 | x
CCN(CC)S(=O)(=O)c1ccc(N2CCOCC2)c(NC(=O)COc2ccc(C#N)cc2)c1 | 77* | 4 | 16 | -3 | 12 | 79* | LYPLA2 ABPP=64*
Cc1cc(NS(=O)(=O)c2ccc(NC(=O)c3cc4cc(Br)ccc4oc3=O)cc2)no1 | 0 | -1 | 7 | -5 | -8 | x
O=C1c2ccc(Oc3ccc4c(c3)C(=O)N(CCCCO)C4=O)cc2C(=O)N1CCCCO | 29* | 1 | 10 | 0 | -3 | 35*
COC(=O)CCC(=O)OC1(C)C(=O)C2=COC(c3ccc(OC)cc3)=CC2=C(Br)C1=O (stereo not given) | 0 | -2 | -7 | 3 | 11 | x
COc1ccc(N2CCN(C(=O)CN(C)S(=O)(=O)c3ccc4c(c3)c(=O)n(C)c(=O)n4C)CC2)cc1 | 61* | 6 | 4 | 7 | 11 | 51* | LYPLA2 ABPP=14
O=C1CC(c2ccc(Cl)cc2)CC(O)=C1C=NCc1ccc(Cl)c(Cl)c1 (stereo not given) | 27* | 2 | -7 | -2 | 4 | 58* | LYPLA2 ABPP=37
COc1ccc(C(=O)c2nccc3cc(OC)c(OC)cc23)cc1OC | 26* | 9 | -4 | 0 | 32 | 17
CC(C)OCCCn1c(SC(C)C(=O)NCC2CCCO2)nc2cc(Cl)ccc2c1=O (stereo not given) | 12 | 3 | 4 | 6 | 6 | x
COc1ccc(N2CCN(C(=O)CNS(=O)(=O)c3ccc(Br)s3)CC2)cc1 | 27* | 10 | -7 | -3 | 3 | 33*
O=C1C2CCCCN2C(=O)N1CCCCN1CCN(c2ccc([N+](=O)[O-])cc2)CC1 (stereo not given) | 31* | 6 | -7 | -4 | 28 | 16
CC(=O)n1cc(N(C(=O)CCl)c2ccc(Cl)cc2)c2ccccc21 | 2 | -2 | 7 | 4 | 2 | x
COc1cc(C2Oc3cc(C4Oc5cc(O)cc(O)c5C(=O)C4O)ccc3OC2CO)ccc1O (stereo not given) | 60* | 10 | 8 | 3 | 1 | 69* | LYPLA2 ABPP=75*
COc1ccc(N/C=C(\C#N)S(=O)(=O)c2ccc(OC)cc2)cc1 | 1 | -1 | -2 | -5 | -15 | x
SMILES | LYPLA2 inh | LYPLA1 counter | proCasp7 act | procasp3 activ | PREPL inhibitor | LYPLA2 conf | others
Cc1ccccc1NC(=O)CN1C(=O)S/C(=C\c2cccn2-c2cccc(C(=O)O)c2)C1=O | 50* | -9 | 10 | -4 | 3 | 74* | LYPLA2 ABPP=64*
CCN(CC)S(=O)(=O)c1ccc(N2CCOCC2)c(NC(=O)c2cc(=O)[nH]c3ccccc23)c1 | 36* | -1 | -1 | 6 | 3 | 43*
COc1ccccc1C(=O)NC(CCSC)C(=O)N1CCC(Cc2ccccc2)CC1 (stereo not given) | 3 | 2 | 1 | 6 | -7 | x
COc1cc(C=NNC(=O)C(NC(=O)c2ccccc2)c2n[nH]c(=O)c3ccccc23)ccc1OCC(N)=O (stereo not given) | x | x | x | x | x | x | LYPLA2 ABPP=61*
CCOC(=O)N1CCN(S(=O)(=O)c2ccc(F)c(C(=O)Nc3cccc(Cl)c3C)c2)CC1 | 40* | 2 | 5 | -6 | 5 | 41*
O=C(NCCCN1CCOCC1)c1cc2c([nH]c3ccccc32)c(-c2cccc(Br)c2)n1 | -21 | -19 | 3 | 15 | 5 | x
O=C(NCCNC(=O)c1cc(OCC(F)(F)F)ccc1OCC(F)(F)F)Nc1ccc(Cl)cc1 | 20 | -7 | 10 | 2 | 2 | x
Cc1coc(C)c1C(=O)CC1(O)C(=O)Nc2cc(Cl)cc(Cl)c21 (stereo not given) | -2 | -2 | -1 | 4 | -5 | x
CCc1sc(-c2c(C#N)c(N)nc3c2CCCCCC3)cc1[N+](=O)[O-] | 45* | 0 | 1 | 4 | 2 | 39*
Cc1cccc(NC(=O)CN2C(=O)S/C(=C\C(=O)Nc3ccc(Cl)cc3)C2=O)c1 | 1 | -1 | 14 | 4 | -6 | x
CN(C(=O)c1ccc(NC(=O)Cc2ccc(NC(=O)C3CCCN(C(=O)C4CCCCC4)C3)cc2)cc1)C1CC1 (stereo not given) | 57* | 8 | -9 | 2 | 0 | 51* | LYPLA2 ABPP=13
O=C(Nc1cccnc1)c1ccc2c(c1)C(=O)N(Cc1cccnc1)C2=O | 2 | -1 | 7 | 2 | 10 | x
O=C(Cn1cnc2ccccc2c1=O)c1ccc2ccccc2c1 | 27* | -1 | 10 | 8 | -14 | 25
COc1ccc(NC(=O)c2cccc(OS(=O)(=O)N(C)C)c2)cc1 | 0 | -3 | 2 | -2 | 0 | x
